Measurements from ChEMBL document CHEMBL1149773, “Synthesis, determination of the lipophilicity, anticancer and antimicrobial properties of some fused 1,2,4-triazole derivatives” (Eur J Med Chem, 2008).
In brackets after ≈: the same amount, converted by molar mass.

What was measured:
Pseudomonas aeruginosa [1] = assay: Antimicrobial activity against Pseudomonas aeruginosa ATCC 27853 at 200 ug/mL by disc-diffusion method; assay type: functional; details: read-out: IZ
Summary of the method: (§1)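 Kirby–Bauer disc diffusion: 5 mm paper discs soaked in compound solution in DMSO (100 or 200 µg/mL; reference drugs 200 µg/mL) and laid on inoculated Mueller-Hinton agar (bacteria) or Sabouraud agar (C. albicans, Aspergillus). DMSO discs were the control. Plates ran 24 h at 35 °C. Inhibition zone diameter was scored 0–10 mm R, 11–16 mm I, 17–25 mm S; triplicate.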

Proteus vulgaris [2] = assay: Antimicrobial activity against Proteus vulgaris at 100 ug/mL by disc-diffusion method; assay type: functional; details: read-out: IZ; summary of the method: as §1
Proteus vulgaris [3] = assay: Antimicrobial activity against Proteus vulgaris at 200 ug/mL by disc-diffusion method; assay type: functional; details: read-out: IZ; summary of the method: as §1
Klebsiella pneumoniae [4] = assay: Antimicrobial activity against Klebsiella pneumoniae at 100 ug/mL by disc-diffusion method; assay type: functional; details: read-out: IZ; summary of the method: as §1
Klebsiella pneumoniae [5] = assay: Antimicrobial activity against Klebsiella pneumoniae at 200 ug/mL by disc-diffusion method; assay type: functional; details: read-out: IZ; summary of the method: as §1
Klebsiella aerogenes [6] = assay: Antimicrobial activity against Enterobacter aerogenes at 100 ug/mL by disc-diffusion method; assay type: functional; details: read-out: IZ; summary of the method: as §1
Klebsiella aerogenes [7] = assay: Antimicrobial activity against Enterobacter aerogenes at 200 ug/mL by disc-diffusion method; assay type: functional; details: read-out: IZ; summary of the method: as §1
Staphylococcus aureus [8] = assay: Antimicrobial activity against Staphylococcus aureus ATCC 25923 at 100 ug/mL by disc-diffusion method; assay type: functional; details: read-out: IZ; summary of the method: as §1
Staphylococcus aureus [9] = assay: Antimicrobial activity against Staphylococcus aureus ATCC 25923 at 200 ug/mL by disc-diffusion method; assay type: functional; details: read-out: IZ; summary of the method: as §1
[10] = system: Staphylococcus epidermidis; assay: Antimicrobial activity against Staphylococcus epidermidis at 100 ug/mL by disc-diffusion method; assay type: functional; details: read-out: IZ; summary of the method: as §1
[11] = system: Staphylococcus epidermidis; assay: Antimicrobial activity against Staphylococcus epidermidis at 200 ug/mL by disc-diffusion method; assay type: functional; details: read-out: IZ; summary of the method: as §1
Streptococcus pyogenes [12] = assay: Antimicrobial activity against Streptococcus pyogenes at 100 ug/mL by disc-diffusion method; assay type: functional; details: read-out: IZ; summary of the method: as §1
Streptococcus pyogenes [13] = assay: Antimicrobial activity against Streptococcus pyogenes at 200 ug/mL by disc-diffusion method; assay type: functional; details: read-out: IZ; summary of the method: as §1
Streptococcus agalactiae [14] = assay: Antimicrobial activity against Streptococcus agalactiae at 100 ug/mL by disc-diffusion method; assay type: functional; details: read-out: IZ; summary of the method: as §1
Streptococcus agalactiae [15] = assay: Antimicrobial activity against Streptococcus agalactiae at 200 ug/mL by disc-diffusion method; assay type: functional; details: read-out: IZ; summary of the method: as §1
Candida albicans [16] = assay: Antimicrobial activity against Candida albicans ATCC 10231 at 100 ug/mL by disc-diffusion method; assay type: functional; details: read-out: IZ; summary of the method: as §1
Candida albicans [17] = assay: Antimicrobial activity against Candida albicans ATCC 10231 at 200 ug/mL by disc-diffusion method; assay type: functional; details: read-out: IZ; summary of the method: as §1
Aspergillus sp. [18] = assay: Antimicrobial activity against Aspergillus sp. at 100 ug/mL by disc-diffusion method; assay type: functional; details: read-out: IZ; summary of the method: as §1
Aspergillus sp. [19] = assay: Antimicrobial activity against Aspergillus sp. at 200 ug/mL by disc-diffusion method; assay type: functional; details: read-out: IZ; summary of the method: as §1
Candida albicans [20] = assay: Antimicrobial activity against Candida albicans ATCC 10231 after 24 hrs by microdilution assay; assay type: functional; details: ATCC 10231, 24 h
[21] = Lipophilicity, log kw in dioxane aqueous system at pH 3.5; assay type: physicochemical; details: buffer
Summary of the method: (§2)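 RP-HPLC on an octadecyl silica column (150 × 4.6 mm, 5 µm) at 22 ± 1 °C, flow 1.0 mL min⁻¹, UV detection at 254 nm. Mobile phase was methanol, acetonitrile or dioxane with water and 0.01 M phosphate buffer pH 3.5 containing 0.05 M DEA. log k_W was extrapolated to pure water by regression.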

Escherichia coli [22] = assay: Antimicrobial activity against Escherichia coli ATCC 25922 at 100 ug/mL by disc-diffusion method; assay type: functional; details: read-out: IZ; summary of the method: as §1
Escherichia coli [23] = assay: Antimicrobial activity against Escherichia coli ATCC 25922 at 200 ug/mL by disc-diffusion method; assay type: functional; details: read-out: IZ; summary of the method: as §1
Pseudomonas aeruginosa [24] = assay: Antimicrobial activity against Pseudomonas aeruginosa ATCC 27853 at 100 ug/mL by disc-diffusion method; assay type: functional; details: read-out: IZ; summary of the method: as §1
[25] = Lipophilicity, log kw in acetonitrile aqueous system at pH 3.5; assay type: physicochemical; summary of the method: as §2
[26] = Lipophilicity, log kw in methanol aqueous system at pH 3.5; assay type: physicochemical; summary of the method: as §2
[27] = Antiproliferative activity against human skin fibroblast assessed as cell viability at 1 uM by MTT assay; assay type: cell-based; details: human skin fibroblasts, read-out: Activity
Summary of the method: (§3)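 Log-phase cells, kept in supplemented RPMI 1640 (HSF in DMEM/10% FBS) at 37 °C, 5% CO2, were exposed 24 h to 1, 50 or 100 µM compound from DMSO. They were washed, given 0.5 mg/mL MTT in HEPES buffer pH 7.4 for 45 min at 37 °C, and formazan was dissolved in DMSO and read at 570 nm. Values are % viability versus control from three independent measurements.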

[28] = Antiproliferative activity against human skin fibroblast assessed as cell viability at 50 uM by MTT assay; assay type: cell-based; details: human skin fibroblasts, read-out: Activity
Summary of the method: (§4)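 MTT viability assay on primary human skin fibroblasts grown in DMEM with 10% FBS and penicillin/streptomycin. Compounds were dissolved in DMSO and given at 1, 50 or 100 µM for 24 h. Cells were washed in HEPES-buffered medium (pH 7.4) and then given MTT 0.5 mg mL⁻¹ for 45 min at 37 °C. Formazan was dissolved in DMSO and read at 570 nm. Viability is % of control; three independent measurements.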

[29] = Antiproliferative activity against human skin fibroblast assessed as cell viability at 100 uM by MTT assay; assay type: cell-based; details: human skin fibroblasts, read-out: Activity; summary of the method: as §4
[30] = Antiproliferative activity against human RPMI cells assessed as cell viability at 1 uM by MTT assay; assay type: functional; details: read-out: Activity; summary of the method: as §3
[31] = Antiproliferative activity against human RPMI cells assessed as cell viability at 50 uM by MTT assay; assay type: functional; details: read-out: Activity; summary of the method: as §3
[32] = Antiproliferative activity against human RPMI cells assessed as cell viability at 100 uM by MTT assay; assay type: functional; details: read-out: Activity; summary of the method: as §3
HeLa [33] = assay: Antiproliferative activity against human HeLa cells assessed as cell viability at 1 uM by MTT assay; assay type: functional; details: read-out: Activity; summary of the method: as §3
HeLa [34] = assay: Antiproliferative activity against human HeLa cells assessed as cell viability at 50 uM by MTT assay; assay type: functional; details: read-out: Activity; summary of the method: as §3
HeLa [35] = assay: Antiproliferative activity against human HeLa cells assessed as cell viability at 100 uM by MTT assay; assay type: functional; details: read-out: Activity; summary of the method: as §3

Sc1nnc2n1CCN2c1ccc(Cl)cc1
zone of inhibition at 200 µg/mL (Pseudomonas aeruginosa [1]): 0 mm | zone of inhibition at 100 µg/mL (Proteus vulgaris [2]): 0 mm | zone of inhibition at 200 µg/mL (Proteus vulgaris [3]): 0 mm | zone of inhibition at 100 µg/mL (Klebsiella pneumoniae [4]): 0 mm | zone of inhibition at 200 µg/mL (Klebsiella pneumoniae [5]): 0 mm | zone of inhibition at 100 µg/mL (Klebsiella aerogenes [6]): 0 mm | zone of inhibition at 200 µg/mL (Klebsiella aerogenes [7]): 0 mm | zone of inhibition at 100 µg/mL (Staphylococcus aureus [8]): 0 mm | zone of inhibition at 200 µg/mL (Staphylococcus aureus [9]): 0 mm | zone of inhibition at 100 µg/mL [10]: 0 mm | zone of inhibition at 200 µg/mL [11]: 0 mm | zone of inhibition at 100 µg/mL (Streptococcus pyogenes [12]): 0 mm | zone of inhibition at 200 µg/mL (Streptococcus pyogenes [13]): 0 mm | zone of inhibition at 100 µg/mL (Streptococcus agalactiae [14]): 0 mm | zone of inhibition at 200 µg/mL (Streptococcus agalactiae [15]): 0 mm | zone of inhibition at 100 µg/mL (Candida albicans [16]): 17 mm | zone of inhibition at 200 µg/mL (Candida albicans [17]): 17 mm | zone of inhibition at 100 µg/mL (Aspergillus sp. [18]): 0 mm | zone of inhibition at 200 µg/mL (Aspergillus sp. [19]): 0 mm | MIC (Candida albicans [20]): 30.9 µM (≈ 7.81 µg/mL) | logKw [21]: -0.09 | zone of inhibition at 100 µg/mL (Escherichia coli [22]): 0 mm | zone of inhibition at 200 µg/mL (Escherichia coli [23]): 0 mm | zone of inhibition at 100 µg/mL (Pseudomonas aeruginosa [24]): 0 mm

Cc1cc(Cl)ccc1OCc1nnc2n1CCN2c1ccc(Cl)cc1
logKw [21]: 3.87 | logKw [25]: 3.7 | logKw [26]: 4.61 | viability at 1 µM [27]: 79.5% | viability at 50 µM [28]: 74% | viability at 100 µM [29]: 71% | viability at 1 µM [30]: 46.4% | viability at 50 µM [31]: 32.4% | viability at 100 µM [32]: 31.1% | viability at 1 µM (HeLa [33]): 92.1% | viability at 50 µM (HeLa [34]): 71.8% | viability at 100 µM (HeLa [35]): 71%

Cc1ccc(N2CCn3c(COc4ccc(Cl)cc4)nnc32)cc1
logKw [21]: 3.55 | logKw [25]: 3.04 | logKw [26]: 4.27 | viability at 1 µM [27]: 88.1% | viability at 50 µM [28]: 68.4% | viability at 100 µM [29]: 64.7% | viability at 1 µM [30]: 104% | viability at 50 µM [31]: 39.5% | viability at 100 µM [32]: 39.9% | viability at 1 µM (HeLa [33]): 89% | viability at 50 µM (HeLa [34]): 78.3% | viability at 100 µM (HeLa [35]): 77.9%

Clc1ccc(OCc2nnc3n2CCN3c2ccc(Cl)cc2)cc1
logKw [21]: 3.41 | logKw [25]: 3.23 | logKw [26]: 4.38 | viability at 1 µM [27]: 88.7% | viability at 50 µM [28]: 63.8% | viability at 100 µM [29]: 16.2% | viability at 1 µM [30]: 60.1% | viability at 50 µM [31]: 34.5% | viability at 100 µM [32]: 34% | viability at 1 µM (HeLa [33]): 63.2% | viability at 50 µM (HeLa [34]): 56.3% | viability at 100 µM (HeLa [35]): 52.4%

COc1ccc(N2CCn3cnnc32)cc1
logKw [21]: 1.22 | logKw [25]: 1.56 | logKw [26]: 1.87 | viability at 1 µM [27]: 105% | viability at 50 µM [28]: 95.2% | viability at 100 µM [29]: 89.3% | viability at 1 µM [30]: 102% | viability at 50 µM [31]: 96.5% | viability at 100 µM [32]: 91.3% | viability at 1 µM (HeLa [33]): 93% | viability at 50 µM (HeLa [34]): 91.7% | viability at 100 µM (HeLa [35]): 80.6%

COc1ccc(N2CCn3c(COc4ccc(Cl)cc4)nnc32)cc1
logKw [21]: 1.52 | logKw [25]: 1.54 | logKw [26]: 1.88 | viability at 1 µM [27]: 80.3% | viability at 50 µM [28]: 67.1% | viability at 100 µM [29]: 64.6% | viability at 1 µM [30]: 99.7% | viability at 50 µM [31]: 98.4% | viability at 100 µM [32]: 94.9% | viability at 1 µM (HeLa [33]): 81.5% | viability at 50 µM (HeLa [34]): 72.1% | viability at 100 µM (HeLa [35]): 68.9%
